Measured values published in ChEMBL document CHEMBL1221342, “Synthesis and in vitro antitumor activity of new 4,5-dihydropyrazole derivatives” (Bioorg Med Chem, 2010).

Experiments:
KM12 = assay: Growth inhibition of human KM12 cells after 48 hrs by SRB assay; format: functional; conditions: KM12, 48 h
Procedure, shortened: (§1)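 NCI 60-cell-line screen. Cells grown in RPMI1640 with 5% fetal calf serum and 2 mM L-glutamine, with inoculum density set by cell line. Preincubated 24 h, then given compound in DMSO at 10^-4 to 10^-8 M (five 10-fold steps) for 48 h continuous exposure. Growth measured by SRB protein assay. GI50, TGI and LC50 reported as –log molar.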

OVCAR-8 = assay: Growth inhibition of human OVCAR8 cells after 48 hrs by SRB assay; format: functional; conditions: OVCAR-8, 48 h; procedure, shortened: as §1
SK-MEL-5 = assay: Growth inhibition of human SK-MEL-5 cells after 48 hrs by SRB assay; format: functional; conditions: SK-MEL-5, 48 h; procedure, shortened: as §1
SK-OV-3 = assay: Growth inhibition of human SKOV3 cells after 48 hrs by SRB assay; format: functional; conditions: SK-OV-3, 48 h; procedure, shortened: as §1
NCI-H322M = assay: Growth inhibition of human NCI-H322M cells after 48 hrs by SRB assay; format: functional; procedure, shortened: as §1
[1] = Growth inhibition of human […] cells after 48 hrs by SRB assay; format: functional; procedure, shortened: as §1
NCI/ADR-RES = assay: Growth inhibition of human NCI/ADR-RES cells after 48 hrs by SRB assay; format: functional; procedure, shortened: as §1
CCRF-CEM = assay: Growth inhibition of human CCRF-CEM cells after 48 hrs by SRB assay; format: functional; procedure, shortened: as §1
SW-620 = assay: Growth inhibition of human SW620 cells after 48 hrs by SRB assay; format: functional; conditions: SW-620, 48 h; procedure, shortened: as §1
OVCAR-4 = assay: Growth inhibition of human OVCAR4 cells after 48 hrs by SRB assay; format: functional; conditions: OVCAR-4, 48 h; procedure, shortened: as §1
HCT-15 = assay: Growth inhibition of human HCT15 cells after 48 hrs by SRB assay; format: functional; conditions: HCT-15, 48 h; procedure, shortened: as §1
A498 = assay: Growth inhibition of human A498 cells after 48 hrs by SRB assay; format: functional; conditions: A498, 48 h; procedure, shortened: as §1
OVCAR-3 = assay: Growth inhibition of human OVCAR-3 cells after 48 hrs by SRB assay; format: functional; conditions: OVCAR-3, 48 h; procedure, shortened: as §1
K562 = assay: Growth inhibition of human K562 cells after 48 hrs by SRB assay; format: functional; conditions: K562, 48 h; procedure, shortened: as §1
NCI-H460 [2] = assay: Growth inhibition of human NCI-H460 cells after 48 hrs by SRB assay; format: functional; conditions: NCI-H460, 48 h; procedure, shortened: as §1
U-251 = assay: Growth inhibition of human U251 cells after 48 hrs by SRB assay; format: functional; conditions: U-251, 48 h; procedure, shortened: as §1
786-0 = assay: Growth inhibition of human 786-0 cells after 48 hrs by SRB assay; format: functional; conditions: 786-0, 48 h; procedure, shortened: as §1
MDA-MB-468 = assay: Growth inhibition of human MDA-MB-468 cells after 48 hrs by SRB assay; format: functional; conditions: MDA-MB-468, 48 h; procedure, shortened: as §1
TK-10 = assay: Growth inhibition of human TK10 cells after 48 hrs by SRB assay; format: functional; conditions: TK-10, 48 h; procedure, shortened: as §1
MDA-MB-435 = assay: Growth inhibition of human MDA-MB-435 cells after 48 hrs by SRB assay; format: functional; conditions: MDA-MB-435, 48 h; procedure, shortened: as §1
BT-549 = assay: Growth inhibition of human BT549 cells after 48 hrs by SRB assay; format: functional; conditions: BT-549, 48 h; procedure, shortened: as §1
RXF 393 = assay: Growth inhibition of human RXF393 cells after 48 hrs by SRB assay; format: functional; conditions: RXF 393, 48 h; procedure, shortened: as §1
SF-268 = assay: Growth inhibition of human SF268 cells after 48 hrs by SRB assay; format: functional; conditions: SF-268, 48 h; procedure, shortened: as §1
NCI-H522 = assay: Growth inhibition of human NCI-H522 cells after 48 hrs by SRB assay; format: functional; conditions: NCI-H522, 48 h; procedure, shortened: as §1
DU-145 = assay: Growth inhibition of human DU145 cells after 48 hrs by SRB assay; format: functional; conditions: DU-145, 48 h; procedure, shortened: as §1
HOP-62 = assay: Growth inhibition of human HOP62 cells after 48 hrs by SRB assay; format: functional; conditions: HOP-62, 48 h; procedure, shortened: as §1
PC-3 = assay: Growth inhibition of human PC3 cells after 48 hrs by SRB assay; format: functional; conditions: PC-3, 48 h; procedure, shortened: as §1
CAKI-1 = assay: Growth inhibition of human Caki1 cells after 48 hrs by SRB assay; format: functional; conditions: CAKI-1, 48 h; procedure, shortened: as §1
HCT-116 = assay: Growth inhibition of human HCT116 cells after 48 hrs by SRB assay; format: functional; conditions: HCT-116, 48 h; procedure, shortened: as §1
M14 = assay: Growth inhibition of human M14 cells after 48 hrs by SRB assay; format: functional; conditions: M14, 48 h; procedure, shortened: as §1
NCI-H460 [3] = assay: Cytotoxicity against human NCI-H460 cells after 72 hrs by SRB assay; format: functional, cell-based; conditions: NCI-H460, 72 h
Procedure, shortened: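 NCI-H460 (ATCC) cells seeded in 96-well plates in growth medium. Scalar drug concentrations added 24 h after plating, then 72 h exposure. Surviving cells stained with sulforhodamine B, OD read at 570 nm. IC50 (50% growth inhibition) fitted from dose–response curves. Mean ± SE of at least three independent experiments.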

SK-MEL-2 = assay: Growth inhibition of human SK-MEL-2 cells after 48 hrs by SRB assay; format: functional; conditions: SK-MEL-2, 48 h; procedure, shortened: as §1
SF-539 = assay: Growth inhibition of human SF539 cells after 48 hrs by SRB assay; format: functional; conditions: SF-539, 48 h; procedure, shortened: as §1
MOLT-4 = assay: Growth inhibition of human MOLT4 cells after 48 hrs by SRB assay; format: functional; conditions: MOLT-4, 48 h; procedure, shortened: as §1
UACC-62 = assay: Growth inhibition of human UACC62 cells after 48 hrs by SRB assay; format: functional; conditions: UACC-62, 48 h; procedure, shortened: as §1

Which results are given for COc1cc(C2=NN(C(C)=O)C(c3cc(OC)c(OC)c(OC)c3)C2)ccc1O (stereo not drawn)?
GI50 (KM12): 251 nM; TGI (KM12; read-out: pTGI (converted)): > 100000 nM; GI50 (OVCAR-8): 631 nM; TGI (OVCAR-8; read-out: pTGI (converted)): > 100000 nM; GI50 (SK-MEL-5): 63.1 nM; TGI (SK-MEL-5; read-out: pTGI (converted)): 501 nM; GI50 (SK-OV-3): 316 nM; TGI (SK-OV-3; read-out: pTGI (converted)): > 100000 nM; GI50 (NCI-H322M): 501 nM; TGI (NCI-H322M; read-out: pTGI (converted)): > 100000 nM; GI50 [1]: 200 nM; TGI ([1]; read-out: pTGI (converted)): 794 nM; GI50 (NCI/ADR-RES): 251 nM; TGI (NCI/ADR-RES; read-out: pTGI (converted)): > 100000 nM; GI50 (CCRF-CEM): 316 nM; TGI (CCRF-CEM; read-out: pTGI (converted)): 1000 nM; GI50 (SW-620): 316 nM; TGI (SW-620; read-out: pTGI (converted)): > 100000 nM; GI50 (OVCAR-4): 398 nM; TGI (OVCAR-4; read-out: pTGI (converted)): > 100000 nM; GI50 (HCT-15): 398 nM; TGI (HCT-15; read-out: pTGI (converted)): > 100000 nM; GI50 (A498): 251 nM; TGI (A498; read-out: pTGI (converted)): 3980 nM; GI50 (OVCAR-3): 251 nM; TGI (OVCAR-3; read-out: pTGI (converted)): 631 nM; GI50 (K562): 398 nM; TGI (K562; read-out: pTGI (converted)): > 100000 nM; GI50 (NCI-H460 [2]): 398 nM; TGI (NCI-H460 [2]; read-out: pTGI (converted)): 15800 nM; GI50 (U-251): 398 nM; TGI (U-251; read-out: pTGI (converted)): > 100000 nM; GI50 (786-0): 398 nM; TGI (786-0; read-out: pTGI (converted)): > 100000 nM; GI50 (MDA-MB-468): 251 nM; TGI (MDA-MB-468; read-out: pTGI (converted)): 794 nM; GI50 (TK-10): 631 nM; TGI (TK-10; read-out: pTGI (converted)): > 100000 nM; GI50 (MDA-MB-435): 50.1 nM; TGI (MDA-MB-435; read-out: pTGI (converted)): 200 nM; GI50 (BT-549): 631 nM; TGI (BT-549; read-out: pTGI (converted)): > 100000 nM; GI50 (RXF 393): 126 nM; GI50 (SF-268): 631 nM; TGI (SF-268; read-out: pTGI (converted)): > 100000 nM; GI50 (NCI-H522): 316 nM; TGI (NCI-H522; read-out: pTGI (converted)): > 100000 nM; GI50 (DU-145): 316 nM; TGI (DU-145; read-out: pTGI (converted)): 12600 nM; GI50 (HOP-62): 501 nM; TGI (HOP-62; read-out: pTGI (converted)): > 100000 nM; GI50 (PC-3): 251 nM; TGI (PC-3; read-out: pTGI (converted)): > 100000 nM; GI50 (CAKI-1): 316 nM; TGI (CAKI-1; read-out: pTGI (converted)): > 100000 nM; GI50 (HCT-116): 398 nM; TGI (HCT-116; read-out: pTGI (converted)): 50100 nM; GI50 (M14): 398 nM; TGI (M14; read-out: pTGI (converted)): > 100000 nM; IC50 (NCI-H460 [3]): 210 nM; GI50 (SK-MEL-2): 501 nM; TGI (SK-MEL-2; read-out: pTGI (converted)): > 100000 nM; GI50 (SF-539): 316 nM; TGI (SF-539; read-out: pTGI (converted)): 1000 nM; GI50 (MOLT-4): 398 nM; TGI (MOLT-4; read-out: pTGI (converted)): > 100000 nM; GI50 (UACC-62): 316 nM; TGI (UACC-62; read-out: pTGI (converted)): > 100000 nM
